Assay results published in ChEMBL document CHEMBL4613272, “Anti-HIV-Active Nucleoside Triphosphate Prodrugs” (J Med Chem, 2020).

Legend:
[1] = Half life in pH 7.3 phosphate buffered saline by HPLC analysis; format: physicochemical
In short: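 Prodrug from 50 mM DMSO-d6 stock diluted to 1.9 mM with water/DMSO-d6. Reaction started by adding phosphate buffer (50 mM stock, pH 7.3). Products followed by analytical RP18 HPLC with TBAA or TEAA buffer/acetonitrile gradient.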

[2] = Cytotoxicity against human CEM cells assessed as reduction in cell proliferation; format: cell-based; conditions: CEM cells (CCRF-CEM)
In short: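 CC50 is the compound concentration inhibiting CEM CD4+ T-cell proliferation by 50%. Mean ± SD of n=2-3 independent experiments.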

[3] = Selectivity index, ratio of CC50 for human CEM cells to EC50 for HIV1 HE infected in human CEM/0 cells; conditions: CEM cells (CC50) and HIV1 HE infected CEM/0 cells (EC50)
[4] = tested on: Human immunodeficiency virus 1; assay: Antiviral activity against HIV1 HE infected in human CEM/0 cells assessed as inhibition of virus-induced giant cell formation measured after 4 to 5 days by microscopic analysis; conditions: Human immunodeficiency virus 1, HE, CCRF-CEM
[5] = tested on: Human immunodeficiency virus 2; assay: Antiviral activity against HIV2 ROD infected in human CEM/0 cells assessed as inhibition of virus-induced giant cell formation measured after 4 to 5 days by microscopic analysis; conditions: Human immunodeficiency virus 2, ISOLATE ROD, CCRF-CEM
[6] = tested on: Human immunodeficiency virus 2; assay: Antiviral activity against HIV2 ROD infected in thymidine kinase-deficient human CEM cells assessed as inhibition of virus-induced giant cell formation measured after 4 to 5 days by microscopic analysis; conditions: Human immunodeficiency virus 2, ISOLATE ROD, CCRF-CEM
[7] = Prodrug conversion in pH 7.3 phosphate buffered saline assessed as pig liver esterase-mediated d4TTP formation by HPLC analysis; format: ADME, Sus scrofa; conditions: in vitro
In short: (§1)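 Prodrug diluted from 50 mM DMSO stock through a 6.0 mM intermediate into DMSO/50 mM PBS pH 7.3. Started with pig liver esterase (3 mg/mL solution in PBS) and shaken at 37 °C, 800 rpm. Aliquots quenched in MeOH at intervals, filtered, stored in liquid nitrogen and analysed by RP18 HPLC.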

[8] = Half life in pH 7.3 phosphate buffered saline in presence of pig liver esterase by HPLC analysis; format: ADME, Sus scrofa; in short: as §1
[9] = Half life in human CEM/0 cell extracts by HPLC analysis; format: ADME, CCRF-CEM
In short: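 Cell extract prepared from CEM cells grown in RPMI-1640-based medium to ~3·10^6 cells/mL. Cells washed twice in cold PBS, resuspended at 10^8 cells/mL, sonicated, cleared at 10,000 rpm and stored at -80 °C. Prodrug at 6.0 mM hydrolysis solution in DMSO-d6 mixed with water and extract at 37 °C over time. Samples iced, sonicated and centrifuged; supernatant analysed by RP18 HPLC. t1/2 calculated as for chemical hydrolysis.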

| half-life [1] | EC50 [4] | EC50 [5] | EC50 [6] | Drug metabolism [7] | half-life [8] | half-life [9] | SMILES | CC50 [2] | selectivity ratio [3] |
| --- | --- | --- | --- | --- | --- | --- | --- | --- | --- |
| 89 h |  |  |  |  |  |  | CCCCCCCCCCCCCCCCOC(=O)Oc1ccc(COP(=O)(OCc2ccc(OC(=O)CCCCCC)cc2)OP(=O)(O)OP(=O)(O)OC[C@@H]2C=C[C@H](n3cc(C)c(=O)[nH]c3=O)O2)cc1.N.N (stereo partly specified) |  |  |
| 111 h |  |  |  |  |  |  | CCCCCCCCCCCCCCCCCCOC(=O)Oc1ccc(COP(=O)(OCc2ccc(OC(=O)OCCCC)cc2)OP(=O)(O)OP(=O)(O)OC[C@@H]2C=C[C@H](n3cc(C)c(=O)[nH]c3=O)O2)cc1.N.N (stereo partly specified) |  |  |
| 25 h | 73 nM | 40 nM | 1760 nM |  |  |  | CCCCCCCCCOC(=O)Oc1ccc(COP(=O)(OCc2ccc(OC(=O)CC)cc2)OP(=O)(O)OP(=O)(O)OC[C@@H]2C=C[C@H](n3cc(C)c(=O)[nH]c3=O)O2)cc1.N.N (stereo partly specified) | 84000 nM | 1150 |
| 66 h | 61 nM | 130 nM | 640 nM | Metabolite_Detected | 0.44 h |  | CCCCCCCCCCCCOC(=O)Oc1ccc(COP(=O)(OCc2ccc(OC(=O)CC)cc2)OP(=O)(O)OP(=O)(O)OC[C@@H]2C=C[C@H](n3cc(C)c(=O)[nH]c3=O)O2)cc1.N.N (stereo partly specified) | 33000 nM | 541 |
| 107 h | 730 nM | 170 nM | 1120 nM | Metabolite_Detected | 0.28 h |  | CCCCCCCCCCCCOC(=O)Oc1ccc(COP(=O)(OCc2ccc(OC(=O)OCCCC)cc2)OP(=O)(O)OP(=O)(O)OC[C@@H]2C=C[C@H](n3cc(C)c(=O)[nH]c3=O)O2)cc1.N.N (stereo partly specified) | 54000 nM | 74 |
| 544 h |  |  |  |  |  |  | CCCCCCOC(=O)Oc1ccc(COP(=O)(O)OP(=O)(O)OP(=O)(O)OC[C@@H]2C=C[C@H](n3cc(C)c(=O)[nH]c3=O)O2)cc1.N.N.N |  |  |
| 90 h |  |  |  | Metabolite_Detected | 13.8 h | 6.4 h | CCCCCCCCCCCCCCCCOC(=O)Oc1ccc(COP(=O)(OCc2ccc(OC(=O)CCCCCCCC)cc2)OP(=O)(O)OP(=O)(O)OC[C@@H]2C=C[C@H](n3cc(C)c(=O)[nH]c3=O)O2)cc1.N.N (stereo partly specified) |  |  |
| 74 h |  |  |  |  |  |  | CCCCCCCCCCCCCCOC(=O)Oc1ccc(COP(=O)(OCc2ccc(OC(=O)CC)cc2)OP(=O)(O)OP(=O)(O)OC[C@@H]2C=C[C@H](n3cc(C)c(=O)[nH]c3=O)O2)cc1.N.N (stereo partly specified) |  |  |
| 74 h | 55 nM | 25 nM | 560 nM |  |  |  | CCCCCCCCCCCCCCCCCCOC(=O)Oc1ccc(COP(=O)(OCc2ccc(OC(=O)CCCC)cc2)OP(=O)(O)OP(=O)(O)OC[C@@H]2C=C[C@H](n3cc(C)c(=O)[nH]c3=O)O2)cc1.N.N (stereo partly specified) | 58000 nM | 1050 |
| 81 h |  |  |  |  |  |  | CCCCCCCCCCCCCCCCOC(=O)Oc1ccc(COP(=O)(OCc2ccc(OC(C)=O)cc2)OP(=O)(O)OP(=O)(O)OC[C@@H]2C=C[C@H](n3cc(C)c(=O)[nH]c3=O)O2)cc1.N.N (stereo partly specified) |  |  |
| 84 h | 570 nM | 240 nM | 1750 nM | Metabolite_Detected | 0.51 h | 0.94 h | CCCCCCCCCCCCOC(=O)Oc1ccc(COP(=O)(OCc2ccc(OC(=O)OCC)cc2)OP(=O)(O)OP(=O)(O)OC[C@@H]2C=C[C@H](n3cc(C)c(=O)[nH]c3=O)O2)cc1.N.N (stereo partly specified) | 64000 nM | 112 |
| 56 h | 530 nM | 300 nM | 3260 nM |  |  |  | CCCCCCCCCCCCCCCCOC(=O)Oc1ccc(COP(=O)(OCCC#N)OP(=O)(O)OP(=O)(O)OC[C@@H]2C=C[C@H](n3cc(C)c(=O)[nH]c3=O)O2)cc1.N.N (stereo partly specified) | 53000 nM | 100 |
| 101 h | 340 nM | 90 nM | 230 nM |  |  |  | CCCCCCCCCOC(=O)Oc1ccc(COP(=O)(OCc2ccc(OC(=O)OCCCCCCCCC)cc2)OP(=O)(O)OP(=O)(O)OC[C@@H]2C=C[C@H](n3cc(C)c(=O)[nH]c3=O)O2)cc1.N.N | 34000 nM | 100 |
| 85 h | 160 nM | 78 nM | 240 nM |  |  |  | CCCCCCCCCCCCCCCCOC(=O)Oc1ccc(COP(=O)(OCc2ccc(OC(=O)CCCCCCCCC)cc2)OP(=O)(O)OP(=O)(O)OC[C@@H]2C=C[C@H](n3cc(C)c(=O)[nH]c3=O)O2)cc1.N.N (stereo partly specified) | 16000 nM | 100 |
| 52 h |  |  |  |  |  |  | CCCCCCCCCCCOC(=O)Oc1ccc(COP(=O)(OCc2ccc(OC(=O)CC)cc2)OP(=O)(O)OP(=O)(O)OC[C@@H]2C=C[C@H](n3cc(C)c(=O)[nH]c3=O)O2)cc1.N.N (stereo partly specified) |  |  |
| 625 h | 330 nM | 250 nM | 1980 nM |  |  |  | CCCCCCCCCCCCOC(=O)Oc1ccc(COP(=O)(O)OP(=O)(O)OP(=O)(O)OC[C@@H]2C=C[C@H](n3cc(C)c(=O)[nH]c3=O)O2)cc1.N.N.N | > 100000 nM | > 303 |
| 30 h | 470 nM | 230 nM | 2480 nM |  |  |  | CCCCCCCCCCCCOC(=O)Oc1ccc(COP(=O)(OCCC#N)OP(=O)(O)OP(=O)(O)OC[C@@H]2C=C[C@H](n3cc(C)c(=O)[nH]c3=O)O2)cc1.N.N (stereo partly specified) | > 100000 nM | > 212 |
| 69 h |  |  |  |  |  |  | CCCCCCCCCCCCCCOC(=O)Oc1ccc(COP(=O)(OCc2ccc(OC(=O)CCCC)cc2)OP(=O)(O)OP(=O)(O)OC[C@@H]2C=C[C@H](n3cc(C)c(=O)[nH]c3=O)O2)cc1.N.N (stereo partly specified) |  |  |
| 74 h |  |  |  |  |  |  | CCCCCCCCCCCCCCCOC(=O)Oc1ccc(COP(=O)(OCc2ccc(OC(=O)CCCC)cc2)OP(=O)(O)OP(=O)(O)OC[C@@H]2C=C[C@H](n3cc(C)c(=O)[nH]c3=O)O2)cc1.N.N (stereo partly specified) |  |  |
| 75 h |  |  |  |  |  |  | CCCCCCCCCCCCOC(=O)Oc1ccc(COP(=O)(OCc2ccc(OC(=O)CCC)cc2)OP(=O)(O)OP(=O)(O)OC[C@@H]2C=C[C@H](n3cc(C)c(=O)[nH]c3=O)O2)cc1.N.N (stereo partly specified) |  |  |
| 34 h |  |  |  |  |  |  | CCCCCCCCCCOC(=O)Oc1ccc(COP(=O)(OCc2ccc(OC(=O)CC)cc2)OP(=O)(O)OP(=O)(O)OC[C@@H]2C=C[C@H](n3cc(C)c(=O)[nH]c3=O)O2)cc1.N.N (stereo partly specified) |  |  |
| 81 h | 110 nM | 90 nM | 150 nM |  |  |  | CCCCCCCCCOC(=O)Oc1ccc(COP(=O)(OCc2ccc(OC(=O)CCCCCCCCC)cc2)OP(=O)(O)OP(=O)(O)OC[C@@H]2C=C[C@H](n3cc(C)c(=O)[nH]c3=O)O2)cc1.N.N (stereo partly specified) | 37000 nM | 336 |
| 77 h |  |  |  |  |  |  | CCCCCCCCCCCCCCCCOC(=O)Oc1ccc(COP(=O)(OCc2ccc(OC(=O)CC(C)C)cc2)OP(=O)(O)OP(=O)(O)OC[C@@H]2C=C[C@H](n3cc(C)c(=O)[nH]c3=O)O2)cc1.N.N (stereo partly specified) |  |  |
| 460 h |  |  |  |  |  |  | CCCCCCCCCCCC(=O)Oc1ccc(COP(=O)(O)OP(=O)(O)OP(=O)(O)OC[C@@H]2C=C[C@H](n3cc(C)c(=O)[nH]c3=O)O2)cc1.N.N.N |  |  |
| 74 h |  |  | 120 nM | Metabolite_Detected | 1.6 h | 3.7 h | CCCCCCCCCCCCCCCCOC(=O)Oc1ccc(COP(=O)(OCc2ccc(OC(=O)CCCC)cc2)OP(=O)(O)OP(=O)(O)OC[C@@H]2C=C[C@H](n3cc(C)c(=O)[nH]c3=O)O2)cc1.N.N (stereo partly specified) | 21000 nM | 656 |
| 70 h |  |  |  |  |  |  | CCCCCCCCCCCCOC(=O)Oc1ccc(COP(=O)(OCc2ccc(OC(=O)C(C)C)cc2)OP(=O)(O)OP(=O)(O)OC[C@@H]2C=C[C@H](n3cc(C)c(=O)[nH]c3=O)O2)cc1.N.N (stereo partly specified) |  |  |
| 87 h | 40 nM | 17 nM | 73 nM | Metabolite_Detected | 0.17 h | 1.2 h | CCCCCCCCCCCCOC(=O)Oc1ccc(COP(=O)(OCc2ccc(OC(=O)CCCC)cc2)OP(=O)(O)OP(=O)(O)OC[C@@H]2C=C[C@H](n3cc(C)c(=O)[nH]c3=O)O2)cc1.N.N (stereo partly specified) | 27000 nM | 675 |
| > 1600 h | 500 nM | 290 nM | 1460 nM |  |  |  | CCCCCCCCCCCCCCCCOC(=O)Oc1ccc(COP(=O)(O)OP(=O)(O)OP(=O)(O)OC[C@@H]2C=C[C@H](n3cc(C)c(=O)[nH]c3=O)O2)cc1.N.N.N | 61000 nM | 122 |
| > 500 h |  |  |  |  |  |  | Cc1cn([C@H]2C=C[C@@H](COP(=O)(O)OP(=O)(O)OP(=O)(O)O)O2)c(=O)[nH]c1=O [STAVUDINE TRIPHOSPHATE] |  |  |
|  |  |  | 31000 nM |  |  |  | Cc1cn([C@H]2C=C[C@@H](CO)O2)c(=O)[nH]c1=O [STAVUDINE] | > 50000 nM | > 116 |
